From PubChem BioAssay
In the library only some 2.2% were active in any assay of this set; here they are far more common.
Insulin prom inh = TRM-6 insulin promoter activity inhibition; inhibition, % at 2 µM; 130,000 tested, 0.9% active; TRM-6 cells (human fetal islet line), insulin promoter-eGFP reporter, imaging; reporter expression induced with tamoxifen; AID 1273;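 active = inhibition above the mean plus 3 SD, with well images judged a real hit on visual review, cut at about 60% in these data, passing the limit was not always enough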
Hsp70 activator = switches on Hsp70 transcription. 200,000 tested, 0.04% active. activation, % at 10 µM. HeLa Hsp70 promoter luciferase reporter, luminescence; scaled: vehicle 0, proteasome-inhibitor control 100%;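 active = activation above the mean across all tested compounds plus 3 SD, cutoff set per campaign, cut at about 5.5% in these data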
RBBP9 inhibitor = inhibitors of human serine hydrolase RBBP9. O75884. recombinant RBBP9, FP-Rh probe fluorescence polarization. inhibition, % at 7.94 µM. 220,000 tested, 0.2% active;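 active = inhibition above the campaign mean of all tested compounds plus 3 SD, cut at about 14% in these data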
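System: RBBP9 protein | Quantity: 2.5 µM RBBP9 dispensing solution, before mixing | Reagent: FP-Rh probe, 375 nM dispensing solution | Timing: Enzyme-compound preincubation 30 min, then probe labeling 45 min, 25 °C | Measured by: Fluorescence polarization | Read-out: % inhibition | Replication: One well per compound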
Wee1 degr inh = human Wee1 degradation inhibition, primary screen; HeLa Luc-Wee1K328M stability, luciferase luminescence; 100% = proteasome inhibitor MG132 effect; reporter increase, % at 5 µM; 220,000 tested, 1.2% active; AID 1321;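 active = activation above the mean of all tested compounds plus 3 SD, set per screening run, cut at about 8.8% in these data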;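 also: cells exposed to compound for 20 h before luminescence read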
Insulin prom up = MIN6 insulin promoter up-regulation; MIN6 insulin promoter-GFP reporter, high-content imaging; stronger effect = higher value; z-score at 5 µM; 190,000 tested, 0.3% active; AID 1625;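 active = z-score above 3 at 5 µM with at least 500 cells counted in the well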
Mdm2 ligase inh = Mdm2 E3 ligase (human) inhibition. 210,000 tested, 0.11% active. AID 1230. cell-based MDM2 ubiquitination luciferase reporter, 2 h; 0 = plate control, 100 = twice control, blank-subtracted. signal enhancement, % at 5 µM. Q00987;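 active = signal enhancement of 30% or more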;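 also: luminescence tracks abundance of the self-degrading MDM2-luciferase fusion protein; higher signal means inhibition of MDM2 E3 ligase activity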
Target sequence (Q00987 whole entry, looked up, the tested form may be a part): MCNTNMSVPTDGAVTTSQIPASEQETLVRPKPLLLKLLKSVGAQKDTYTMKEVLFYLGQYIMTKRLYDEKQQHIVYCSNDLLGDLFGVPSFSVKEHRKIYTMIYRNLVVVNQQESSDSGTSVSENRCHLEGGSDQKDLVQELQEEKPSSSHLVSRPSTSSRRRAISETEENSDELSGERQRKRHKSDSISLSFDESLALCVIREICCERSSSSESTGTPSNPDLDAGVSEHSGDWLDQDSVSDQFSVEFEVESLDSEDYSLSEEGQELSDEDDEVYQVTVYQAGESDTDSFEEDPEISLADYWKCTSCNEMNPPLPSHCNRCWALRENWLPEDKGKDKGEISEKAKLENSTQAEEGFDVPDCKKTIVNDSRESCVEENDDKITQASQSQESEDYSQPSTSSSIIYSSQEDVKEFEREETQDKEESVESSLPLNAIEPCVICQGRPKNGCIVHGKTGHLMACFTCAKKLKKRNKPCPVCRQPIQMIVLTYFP
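Test system: stable mammalian line carrying autodegrading MDM2–luciferase fusion reporter; quantity: 2000 cells in each well; times: 4 h cell settling then 2 h compound exposure, 37 °C; detection: luminescence with SteadyLite reagent, 15 min at room temperature; evaluation: percent signal gain over controls, blank-subtracted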
Of the large screens only hits and unclear results are named; the others gave an inactive call.

N#CCC(=O)Nc1ccc(C(=O)OCC(=O)Nc2cccc(C(F)(F)F)c2)cc1	none (no result: Insulin prom inh)
COc1ccc(NC(=O)CSC2=C(C#N)C(c3ccco3)C3=C(CCCC3=O)N2)c(OC)c1 (stereo not given)	none
O=C(Nc1nnc(C23CC4CC(CC(C4)C2)C3)s1)c1ccco1	Wee1 degr inh 9.4
O=C(O)COCC(=O)Nc1ccc(-n2nc(C(F)(F)F)cc2-c2cccs2)cc1	none (no result: Insulin prom inh, Hsp70 activator)
c1ccc2[nH]c(-c3cscn3)nc2c1	Insulin prom inh 66.7 (no result: Insulin prom up, Mdm2 ligase inh)
Cc1ccc(-c2ccc(=O)n(CC(=O)NCc3ccc(F)cc3)n2)cc1	none (no result: Insulin prom up)
Cc1nnsc1C(=O)NNc1ccc(Cl)cc1	none (no result: Insulin prom inh, Hsp70 activator)
O=C(Nc1ccc2c(c1)OCCO2)N1CCOCC1	Insulin prom inh 78
CCOC(=O)c1ccc2nc(NC(C)=O)sc2c1	Wee1 degr inh 9.4 (no result: Insulin prom inh)
CN1CCN(c2ccc(C(=O)c3ccc(F)cc3)cc2)CC1	Wee1 degr inh 9.0
Cc1ccc(/C=C/C(=O)c2ccccc(=O)c2O)cc1C	none
COc1cccc(CN2CCN(Cc3ccc(C#CC(C)(C)O)s3)CC2CCO)c1 (stereo not given)	Wee1 degr inh 10 (no result: Insulin prom inh)
O=C(COC(=O)CC12CC3CC(CC(C3)C1)C2)Nc1ncc(Cl)cc1Cl	Insulin prom inh 100
COc1ccc(Nc2cc(C(=O)NCc3ccco3)c3ccccc3n2)cc1	Wee1 degr inh 10.8
Cc1ccc(S(=O)(=O)N(Cc2cc3cccc(C)c3[nH]c2=O)c2ccccc2)cc1	Wee1 degr inh 9.1 (no result: Mdm2 ligase inh)
CC(C)NC(=O)NS(=O)(=O)c1cnccc1N1CCCCC1	none (no result: Insulin prom up)
C/C(=N\NC(=O)CN1CCN(S(=O)(=O)c2ccc(C)cc2)CC1)c1ccc(O)cc1	none (no result: Insulin prom inh, Hsp70 activator)
O=C1/C(=C/c2cccnc2)CCc2c1[nH]c1ccccc21	none (no result: Insulin prom inh)
CCC(C)(C(=O)NC1CCCC1)N(C(=O)CNC(C)=O)c1ccccc1 (stereo not given)	Insulin prom up 3.5 (no result: Insulin prom inh)
COc1ccc(NC(C)=O)cc1NC(=O)CN1CCN(C(=O)c2ccco2)CC1	none (no result: Insulin prom inh)
COc1ccc(OC(C)C(=O)Nc2ccccc2C(F)(F)F)cc1 (stereo not given)	Mdm2 ligase inh 261.7
C/C(=N\NC(=O)c1n[nH]c2c1CCC2)c1ccco1	Wee1 degr inh 9.3 (no result: Insulin prom inh, Hsp70 activator)
Cc1ccc(C(=O)NCCCn2ccnc2)cc1[N+](=O)[O-]	Insulin prom up 5.5
Fc1ccccc1Cn1nnc2c(-n3ccnc3)ncnc21	none (no result: Insulin prom inh, Insulin prom up)
COc1ccccc1OCC(=O)Nc1cc(S(=O)(=O)N2CCCCC2)ccc1N1CCCCC1	Mdm2 ligase inh 78
CCOC(=O)N1CCN(C(=S)NC2CCCCC2)CC1	none (no result: Insulin prom inh, Insulin prom up)
CCCc1cc(C(=O)Nc2sc(C)c(CC)c2C#N)no1	Insulin prom inh 70
Cc1ncsc1C(=O)N1N=C2/C(=C/c3ccccc3)CCCC2C1c1ccccc1 (stereo not given)	none (no result: Insulin prom inh)
Cc1cc(NC(=O)/C(C#N)=C/c2ccc(-c3cccc(C(F)(F)F)c3)o2)n(-c2ccccc2)n1	none (no result: Insulin prom inh)
CCC(C)(C)C1CCc2[nH]nc(C(=O)N/N=C(\C)c3ccco3)c2C1 (stereo not given)	none (no result: Insulin prom inh, Hsp70 activator)
CC(C)C(=O)NNc1ccc(C(F)(F)F)cn1	none (no result: Insulin prom inh, Hsp70 activator)
O=C(CCC(=O)c1cccs1)NCc1ccc(Cl)cc1	Insulin prom inh 70
COC(=O)c1ccc(C)c(NC(=O)c2nn(C)c(=O)c3ccccc23)c1	Wee1 degr inh 8.9 (no result: Insulin prom inh)
CC(NC(=O)C12CC3CC(CC(C3)C1)C2)C(=O)N/N=C/C1=C(N2CCOCC2)C(=C\c2cccc([N+](=O)[O-])c2)/CC1 (stereo not given)	none
COc1ccc(C)cc1C1=Nc2ccccc2C1(C)C	Mdm2 ligase inh 30
Clc1ccc2c(N/N=C/c3ccc(Br)cc3)ccnc2c1	Insulin prom inh 92
